The values below come from ChEMBL document CHEMBL2390924, “Further studies on bis-charged tetraazacyclophanes as potent inhibitors of small conductance Ca(2+)-activated K+ channels” (Eur J Med Chem, 2013).

The target in assay [1] is Small conductance calcium-activated potassium channel protein 3 (Rattus norvegicus) (UniProt P70605). The assay is described as follows: Inhibition of KCa2.3 in rat superior cervical ganglion neurons.
Target sequence in this assay (P70605 whole entry, looked up): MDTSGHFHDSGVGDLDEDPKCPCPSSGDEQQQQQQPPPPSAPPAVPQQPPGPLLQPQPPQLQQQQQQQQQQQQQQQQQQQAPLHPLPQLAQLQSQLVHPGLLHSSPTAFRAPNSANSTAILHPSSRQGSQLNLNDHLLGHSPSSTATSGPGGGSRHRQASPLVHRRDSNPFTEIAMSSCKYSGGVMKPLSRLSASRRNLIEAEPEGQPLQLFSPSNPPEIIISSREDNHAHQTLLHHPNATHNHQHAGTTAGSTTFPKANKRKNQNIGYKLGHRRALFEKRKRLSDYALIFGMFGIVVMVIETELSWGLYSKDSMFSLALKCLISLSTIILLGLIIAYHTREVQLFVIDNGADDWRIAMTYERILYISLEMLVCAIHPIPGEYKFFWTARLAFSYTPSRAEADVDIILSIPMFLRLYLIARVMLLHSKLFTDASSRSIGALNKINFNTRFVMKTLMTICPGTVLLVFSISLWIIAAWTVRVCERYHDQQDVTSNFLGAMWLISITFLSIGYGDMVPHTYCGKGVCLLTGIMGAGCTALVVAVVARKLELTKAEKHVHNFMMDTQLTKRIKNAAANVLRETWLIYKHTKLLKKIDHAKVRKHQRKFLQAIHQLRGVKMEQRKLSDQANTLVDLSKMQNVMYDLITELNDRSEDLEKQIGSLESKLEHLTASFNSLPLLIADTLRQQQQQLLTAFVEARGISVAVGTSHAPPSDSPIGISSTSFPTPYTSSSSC
Assay [2] has the same target. The assay is described as follows: Inhibition of KCa2.3 in Sprague-Dawley rat superior cervical ganglion neurons assessed as inhibition of afterhyperpolarization by electrophysiological assay relative to UCL1848. A digest of the protocol: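 AHP recorded from rat sympathetic ganglion neurons. The equi-effective molar ratio is the test-compound concentration giving 50% AHP inhibition divided by the UCL 1848 concentration giving 50% inhibition, both measured in the same experiment. Each compound was tested on 3–5 neurons.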
Target sequence in this assay (P70605 whole entry): as the sequence (P70605 whole entry, looked up) above

For assay [3] the target is unchanged. Nature of the assay: Inhibition of KCa2.3 in Sprague-Dawley rat superior cervical ganglion neurons assessed as inhibition of afterhyperpolarization by electrophysiological assay relative to dequalinium. A digest of the protocol: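 AHP recorded from rat sympathetic ganglion neurons. The equi-effective molar ratio is the concentration giving 50% AHP inhibition relative to that of dequalinium, used as the comparator instead of UCL 1848.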
Target sequence in this assay (P70605 whole entry): as the sequence (P70605 whole entry, looked up) above

Assay [4] deals with Small conductance calcium-activated potassium channel protein 3 (Rattus norvegicus, UniProt P70605). Nature of the assay: Inhibition of KCa2.3 in Sprague-Dawley rat superior cervical ganglion neurons assessed as inhibition of afterhyperpolarization by electrophysiological assay. A digest of the protocol:
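Afterhyperpolarization (AHP) recorded from rat sympathetic ganglion neurons. The reported value is the concentration giving a 50% reduction in AHP amplitude.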

Chain of Small conductance calcium-activated potassium channel protein 3 (P70605 whole entry): as the sequence (P70605 whole entry, looked up) above

Regarding `c1ccc2c(c1)c1cc[n+]2CCCCC[n+]2ccc(c3ccccc32)NCc2ccc(cc2)CN1`, the 50% inhibitory concentration (IC50) (in general, the concentration that inhibits the measured activity by half) in assay [1] worked out at 60 nM. Consider `c1cc2cc(c1)CNc1cc[n+](c3ccccc13)CCCCC[n+]1ccc(c3ccccc31)NC2`, for which the IC50 in assay [1] was found to be 31 nM. In the case of `CN1CCCCCN(C)c2cc[n+](c3ccccc23)CCCCC[n+]2ccc1c1ccccc12`, the EMR was 47 in assay [2] and 0.14 in assay [3]. The IC50 in assay [4] is 124 nM.

In the case of `c1cc2cc(c1)C[n+]1ccc(c3ccccc31)NCC1CCC(CC1)CNc1cc[n+](c3ccccc13)C2`, the EMR in assay [2] came to 0.81. Also, in assay [4], the concentration for half-maximal inhibition (IC50) came out at 1.7 nM.

For `FC(F)(F)c1ccc2c(c1)c1cc[n+]2CCCCC[n+]2ccc(c3cc(C(F)(F)F)ccc32)NCCCCCN1`, the EMR in assay [2] was determined as 1.1. Moreover, the IC50 in assay [4] was 4 nM.

For `FC(F)(F)c1ccc2c(c1)c1cc[n+]2Cc2cccc(c2)C[n+]2ccc(c3cc(C(F)(F)F)ccc32)NCc2ccc(cc2)CN1`, the EMR in assay [2] worked out at 11. In assay [4], the concentration for half-maximal inhibition (IC50) worked out at 27 nM. Taken in the same sequence, the figures for `Oc1c2cccc1CNc1cc[n+](c3ccccc13)CCCCC[n+]1ccc(c3ccccc31)NC2` were 153 and 394 nM.

As to `c1ccc2c(c1)c1cc[n+]2CCOCC[n+]2ccc(c3ccccc32)NCCCCCN1`, in assay [2], the EMR was found to be 1.4. Besides, in assay [4], the IC50 is 4.8 nM. Consider `Clc1ccc2c(c1)c1cc[n+]2Cc2cccc(c2)C[n+]2ccc(c3cc(Cl)ccc32)NCc2ccc(cc2)CN1`, for which, in assay [2], the EMR was 8. Moreover, the half-maximal inhibitory concentration (IC50) in assay [4] was 21 nM. As to `Clc1cc(Cl)c2c3cc[n+](c2c1)CCCCC[n+]1ccc(c2c(Cl)cc(Cl)cc21)NCCCCCN3`, the EMR in assay [2] came to 8.6. Also, in assay [4], the half-inhibitory concentration (IC50) amounted to 21 nM.

Consider `Fc1ccc2c(c1)c1cc[n+]2CCCCC[n+]2ccc(c3cc(F)ccc32)NCCCCCN1`, for which the EMR in assay [2] amounted to 2.1. For the same compound, in assay [4], the half-maximal inhibitory concentration (IC50) came to 4.1 nM. Taken in the same sequence, the figures for `Oc1ccc2c(c1)c1cc[n+]2CCCCC[n+]2ccc(c3cc(O)ccc32)NCCCCCN1` were 1.8 and 3.9 nM. As to `Clc1ccc2c3cc[n+](c2c1)CCCCC[n+]1ccc(c2ccc(Cl)cc21)NCCCCCN3`, the EMR in assay [2] turned out to be 0.53. The 50% inhibitory concentration (IC50) in assay [4] was 2.6 nM. As for `Nc1ccc2c(c1)c1cc[n+]2Cc2cccc(c2)C[n+]2ccc(c3cc(N)ccc32)NCc2ccc(cc2)CN1`, in assay [2], the EMR turned out to be 1.7. Also, the half-inhibitory concentration (IC50) in assay [4] is 3.7 nM.
